KCNK9 inh = inhibitors of human KCNK9 two-pore domain potassium channel; Q9NPC2; HEK293 KCNK9, FluxOR thallium flux fluorescence; active compounds read low; B-score at 10 µM; hit rate 1.2% among 310,000; AID 488922;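 active = ratio B-score over 3 SD below the library mean, with starting fluorescence within 5 SD of its mean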;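 note: negative B-score means less thallium flux so channel inhibition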
KCNQ1 block = inhibitors of human KCNQ1 potassium channel; P51787; CHO-K1 KCNQ1, FluxOR thallium flux fluorescence; active compounds read high; B-score at 10 µM; hit rate 1.3% among 310,000; AID 2642;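 active = compounds whose thallium flux B-score, printed positive for inhibition, exceeds three library SD while starting fluorescence stays within three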;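 note: channel opened by potassium depolarization with thallium stimulus after 20 min compound exposure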
Target sequence (P51787 whole entry, looked up): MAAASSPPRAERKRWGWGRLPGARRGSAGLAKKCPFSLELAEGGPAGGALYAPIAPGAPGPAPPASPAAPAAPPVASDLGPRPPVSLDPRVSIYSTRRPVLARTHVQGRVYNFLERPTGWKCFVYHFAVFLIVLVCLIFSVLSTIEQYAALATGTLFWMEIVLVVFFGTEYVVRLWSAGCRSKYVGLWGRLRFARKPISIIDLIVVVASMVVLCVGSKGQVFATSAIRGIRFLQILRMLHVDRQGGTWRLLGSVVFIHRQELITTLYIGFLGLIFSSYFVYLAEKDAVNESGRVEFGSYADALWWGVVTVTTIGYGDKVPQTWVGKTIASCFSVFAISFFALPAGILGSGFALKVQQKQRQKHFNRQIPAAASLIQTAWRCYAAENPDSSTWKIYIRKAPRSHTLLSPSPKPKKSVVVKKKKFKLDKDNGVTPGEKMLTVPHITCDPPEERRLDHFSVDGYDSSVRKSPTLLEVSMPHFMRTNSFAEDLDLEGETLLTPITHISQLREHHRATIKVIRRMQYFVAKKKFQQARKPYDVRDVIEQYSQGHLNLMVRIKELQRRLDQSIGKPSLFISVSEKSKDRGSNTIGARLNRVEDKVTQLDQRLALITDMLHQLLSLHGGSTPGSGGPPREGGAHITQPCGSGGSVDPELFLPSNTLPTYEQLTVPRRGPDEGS
hERG rescue = shields human hERG channel from block by proarrhythmic agents; Q12809; CHO-hERG, FluxOR thallium flux, dofetilide IC70 present; activation (rescue from dofetilide block), less the hit threshold, % at 10 µM; hit rate 0.51% among 310,000; AID 1511;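 active = activation above the mean of controls blocked by dofetilide plus 5 SD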;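 note: thallium influx through hERG after potassium depolarization seen as dye fluorescence rise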
KCNK3 block = human KCNK3 channel inhibition, primary screen | AID 602410 | CHO-KCNK3 thallium flux, FluxOR fluorescence; active compounds read low | B-score at 10 µM | hit rate 0.84% among 340,000;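 active = B-score under library mean minus 4 SD, starting fluorescence ratio at most library mean plus 5 SD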;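 note: more negative B-score means stronger inhibition of thallium flux through KCNK3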
KCNQ1 act = human KCNQ1 channel potentiation or activation; P51787; CHO-K1 KCNQ1, thallium flux FluxOR fluorescence; active compounds read high; B-score at 10 µM; hit rate 0.35% among 310,000; AID 2648;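 active = fluorescence ratio B-score, a plate-corrected score, at least three library SD, with initial intensity B-score within 5 SD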
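assay system = CHO-K1 cells stably expressing KCNQ1 | medium = assay buffer, equal DMSO in all wells | timing = 37 °C overnight plating, 90-min dark dye load, 20-min compound pretreatment | measured by = kinetic FluxOR thallium fluorescence, 10-s 1-Hz baseline, 110-s post-stimulus read | measure = fluorescence change relative to baseline, converted to B score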
Kir21 block = inhibitors of mouse Kir2.1 inward-rectifier potassium channel; P35561; HEK293-Kir2.1, FluxOR thallium flux fluorescence; active compounds read low; B-score at 10 µM; hit rate 0.85% among 310,000;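 active = fluorescence ratio B-score at or below minus 3 SD of library scores, with starting-brightness B-score within 2 SD, cut at about -4.2 in these data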;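 note: channel flux triggered by added potassium and thallium sulfate stimulus; B-score of peak minus minimum fluorescence over baseline after thallium stimulus; more negative B-score means stronger Kir2.1 block with less thallium influx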
KCNK9 inh conf = confirmation of human KCNK9 potassium channel inhibitors; inhibition, % at 10 µM; shares compounds with KCNK9 inh; AID 492992; HEK293 KCNK9 cells, FluxOR thallium flux fluorescence; hit rate 43% among 4,900;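 active = thallium signal inhibited by more than 5 SD of the compound-free buffer control wells, on both duplicate plates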;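 note: 0% = assay buffer control wells without compound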
Kir2-1 spec = tests whether KCNK9 modulators also affect mouse Kir2.1; shares compounds with KCNK9 inh; Kir2.1 cells, FluxOR thallium flux fluorescence; inhibition, % at 10 µM; hit rate 4% among 4,900;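 active = thallium signal drop more than 5 SD beyond the mean of the no-compound control wells, seen in both duplicate plates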;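 note: signal is fluorescence rise after thallium addition divided by baseline fluorescence; plate controls were assay buffer only for no effect and full block by chlorpromazine control for full effect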
KCNK9 uninduced = second check of KCNK9 modulator effects in non-induced HEK293 cells. shares compounds with KCNK9 inh. FluxOR thallium flux. inhibition, % at 10 µM. hit rate 40% among 4,900;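 active = thallium signal drop beyond 5 SD of the untreated control mean, on both duplicate plates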;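 note: plate controls were buffer only IC0 wells for no effect and SID17386958 at its maximal inhibitory level for full effect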
Numbers without * were called inactive; i = inactive; . = not tested or not shown. A selection: hits, their analogues and other compounds. The true share with any hit is near 3.7%.

SMILES	KCNK9 inh	KCNQ1 block	hERG rescue	KCNK3 block	KCNQ1 act	Kir21 block	KCNK9 inh conf	Kir2-1 spec	KCNK9 uninduced
CCCN(CCC)S(=O)(=O)c1cccc(-c2csc(C)n2)c1	i	i	-17	i	i	-2.7	i	28%*	i
CCCNC(=S)N1CCN(CC)CC1	i	i	-4	i	i	-0.01	.	.	.
CC(=NNC(=O)c1ccncc1)c1cccc(Cl)c1	.	.	.	i	.	.	.	.	.
CCOc1ccc2[nH]c3c(NCCOC)ncnc3c2c1	i	i	-6	i	i	0.11	.	.	.
Cc1cccc(-n2cc(-c3ccc([N+](=O)[O-])cc3)[nH]c2=S)c1	i	i	-4	i	i	1.7	.	.	.
COC(=O)C(CCSC)NS(=O)(=O)c1ccc(Cl)cc1 (stereo not drawn)	i	i	-11	i	i	-0.76	.	.	.
COC(=O)Cn1c(=O)n(CCc2ccccc2)c(=O)c2c3c(sc21)CCCC3	i	i	-10	i	i	0.84	i	i	i
CN(CC(=O)Nc1cccc(F)c1)CC(=O)Nc1cc(S(=O)(=O)N2CCOCC2)ccc1Cl	.	.	.	i	.	.	.	.	.
O=C1N=c2ccc(Br)cc2=C1c1sc(=S)n(NS(=O)(=O)c2ccccc2)c1O	i	i	-9	i	i	-1.1	i	i	i
CCCCC(=O)Nc1nc(C)c(-c2csc(Nc3ccccc3OC)n2)s1	i	i	-9	i	i	0.98	.	.	.
Cc1cc2ccc3ccccc3c2cc1CN(C)C	i	i	-3	i	i	-13*	i	66%*	i
O=C(N/N=C\c1ccc(F)cc1)c1ccc(Cn2cc(Br)c([N+](=O)[O-])n2)o1	-12*	i	-20	i	i	0.49	50%*	i	i
CS(=O)(=O)NCC(c1cccnc1)N1CCN(c2ccccc2F)CC1 (stereo not drawn)	i	i	-10	i	i	-0.82	.	.	.
COc1ccc(C(=O)N/N=C/c2c[nH]c3ccccc23)cc1	i	i	-8	i	i	0.11	.	.	.
CCN(CC(=O)NCc1ccc(F)cc1)C(=O)c1cccc(S(=O)(=O)N(C)c2ccc(OC)cc2)c1	.	.	.	i	.	.	.	.	.
C=CCn1c(SCC(N)=O)nnc1-c1cccc(Br)c1	i	i	-6	i	i	-0.5	.	.	.
CCOC(=O)C1=CN(Cc2ccc(OC)cc2)C=C(C(=O)OCC)C1c1cccs1	-19*	i	-2	i	i	-1.3	72%*	i	41%*
C=CCN1CN=C(NS(=O)(=O)c2ccc(NC(C)=O)cc2)NC1	-10*	i	-7	i	i	-0.05	i	i	i
CSc1nnc(Cc2sc(-c3ccccc3)nc2-c2ccccc2)o1	-8.1*	i	-8	i	i	0.11	i	i	25%*
CC1CC(=O)NC(=O)N1Cc1ccccc1 (stereo not drawn)	.	.	.	i	.	.	.	.	.
Cc1ccc(-n2c(C)nc3c(cnn3-c3ccc(C)c(C)c3)c2=O)cc1C	i	i	-11	i	i	0.08	i	i	i
CCCCCCC[C@@H](C/C=C/CCC(=O)N(C)C/C(=C/Cl)C/C(=C\C(=O)N1C[C@H](O)CC1=O)OC)OC	.	.	.	i	.	.	.	.	.
COc1cc(CN2CCc3c([nH]c4ccccc34)C2)cc(OC)c1	-8.1*	i	-13	i	i	-4.2*	39%*	i	i
COc1ccc(S(=O)(=O)N2CCN(C(=O)c3cc4c(s3)CCC4)CC2)cc1	.	.	.	i	.	.	.	.	.
COc1ccc(CCNC(=O)c2cc3c(=O)n(C)c4ccccc4c3n2C)c(OC)c1	i	i	-13	i	i	-0.02	i	i	i
SMILES	KCNK9 inh	KCNQ1 block	hERG rescue	KCNK3 block	KCNQ1 act	Kir21 block	KCNK9 inh conf	Kir2-1 spec	KCNK9 uninduced
COc1cc(C(C)=O)ccc1OCC(=O)Nc1ccccc1N1CCCCC1	i	i	-5	i	i	0.3	.	.	.
CCOc1ccccc1C(=O)Nc1ccccc1-c1ccccc1	-8.8*	i	-20	i	i	-1.8	72%*	38%*	25%*
Cc1cc(NC(=O)Cn2nc(-c3cccs3)ccc2=O)cc(C)c1Br	-8.3*	i	-2	i	i	-0.4	36%*	i	26%*
Cc1cc(NC(=O)C(C)C)ncc1NC(=O)c1ccccn1	i	i	-1	i	i	1.2	i	i	i
COc1cccc(C(=O)N2c3ccccc3Sc3ccccc32)c1	-11*	i	-8	i	i	-0.83	58%*	i	48%*
O=C(COc1ccccc1C(=O)Nc1ccccc1)c1ccc(Br)cc1	-9.5*	i	-12	i	i	0.47	35%*	i	i
COc1ccc(OC)c(NS(=O)(=O)c2ccc(NC(=O)c3ccc(NS(C)(=O)=O)cc3)cc2)c1	i	i	-3	i	i	0.3	.	.	.
COCCCNCCOc1ccccc1-c1ccccc1	i	i	-3	i	i	-2.3	.	.	.
CC(C)CC(OC(=O)CC1Sc2ccccc2NC1=O)C(=O)NC1CCCC1 (stereo not drawn)	-8.9*	i	-6	i	i	1.8	i	i	i
Oc1ccc(-c2nc3c4c(ncn3n2)-c2ccccc2CC42CCCC2)cc1	-9*	i	-7	i	i	-0.84	36%*	i	35%*
Cc1cccc(C)c1-n1c(C)cc(/C=N/NC(=O)CSc2ncccn2)c1C	-9.5*	i	-12	i	i	-0.67	50%*	i	28%*
O=[N+]([O-])c1ccc(S(=O)(=O)NNC(=S)NCCc2ccccc2)cc1	i	i	-2	i	i	0.82	.	.	.
COC(=O)c1ccccc1Sc1c(/C=N/OC(=O)c2ccccc2)c(C(F)(F)F)nn1C	i	i	-5	i	i	0.68	.	.	.
COc1ccc(CN2CCCC(C(=O)c3ccc(Cl)cc3)C2)cc1Cn1cccn1 (stereo not drawn)	i	i	-23	i	i	-2.8	i	i	i
CCOC(=O)/C(C#N)=C/C1=C(N2CCOCC2)CC(C)(C)OC1	i	i	-13	i	i	0.03	.	.	.

High-throughput results as filed in PubChem.
